Test results reported in ChEMBL document CHEMBL1641426, “Microwave assisted one pot synthesis of some novel 2,5-disubstituted 1,3,4-oxadiazoles as antifungal agents” (2011).
Values after ≈ are worked out from the molar mass of the structure shown. Active and inactive are the calls of the source. The rule behind the calls is not given here.

Tests used:
Cryptococcus neoformans [1] = experiment: Antifungal activity against Cryptococcus neoformans assessed as appearance of macroscopically visible colonies upto 200 ug/ml after 48 and 72 hrs by standard agar dilution method; type: functional, organism-based
How it was run: (§1)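 MIC by standard agar method. Tested against Candida albicans, Fusarium oxysporum, Aspergillus flavus, Aspergillus niger and Cryptococcus neoformans. Dimethyl sulfoxide served as solvent control, and miconazole and fluconazole served as reference standards.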

Aspergillus niger [2] = experiment: Antifungal activity against Aspergillus niger assessed as macroscopically visible colonies after 48 and 72 hrs by standard agar dilution method; type: functional; how it was run: as §1
Aspergillus flavus = experiment: Antifungal activity against Aspergillus flavus assessed as macroscopically visible colonies after 48 and 72 hrs by standard agar dilution method; type: functional; how it was run: as §1
Candida albicans [3] = experiment: Antifungal activity against Candida albicans assessed as macroscopically visible colonies after 48 and 72 hrs by standard agar dilution method; type: functional; how it was run: as §1
Fusarium oxysporum = experiment: Antifungal activity against Fusarium oxysporum assessed as macroscopically visible colonies after 48 and 72 hrs by standard agar dilution method; type: functional; how it was run: as §1
Candida albicans [4] = experiment: Antifungal activity against Candida albicans assessed as macroscopically visible colonies upto 200 ug/ml after 48 and 72 hrs by standard agar dilution method; type: functional, organism-based; how it was run: as §1
Aspergillus niger [5] = experiment: Antifungal activity against Aspergillus niger assessed as macroscopically visible colonies upto 200 ug/ml after 48 and 72 hrs by standard agar dilution method; type: functional, organism-based; how it was run: as §1
Cryptococcus neoformans [6] = experiment: Antifungal activity against Cryptococcus neoformans assessed as appearance of macroscopically visible colonies after 48 and 72 hrs by standard agar dilution method; type: functional; how it was run: as §1

SMILES	Activity (Cryptococcus neoformans [1])	MIC (Aspergillus niger [2])	MIC (Aspergillus flavus)	MIC (Candida albicans [3])	MIC (Fusarium oxysporum)	Activity (Candida albicans [4])	Activity (Aspergillus niger [5])	MIC (Cryptococcus neoformans [6])
O=C(c1ccc(Cl)cc1)N1CCC(n2cc(-c3nnc(-c4ccccc4)o3)nn2)CC1	inactive	100 µg/mL (≈ 230 µM)	90 µg/mL (≈ 207 µM)	150 µg/mL (≈ 345 µM)	90 µg/mL (≈ 207 µM)	–	–	–
CC(=O)N1CCC(n2cc(-c3nnc(-c4cccc(C)c4)o3)nn2)CC1	inactive	40 µg/mL (≈ 114 µM)	35 µg/mL (≈ 99.3 µM)	45 µg/mL (≈ 128 µM)	40 µg/mL (≈ 114 µM)	–	–	–
Cc1cccc(-c2nnc(-c3cn(C4CCN(C(=O)c5ccccc5)CC4)nn3)o2)c1	inactive	–	150 µg/mL (≈ 362 µM)	–	100 µg/mL (≈ 241 µM)	inactive	inactive	–
CN1CCC(n2cc(-c3nnc(-c4ccccc4)o3)nn2)CC1	–	80 µg/mL (≈ 258 µM)	60 µg/mL (≈ 193 µM)	70 µg/mL (≈ 226 µM)	70 µg/mL (≈ 226 µM)	–	–	90 µg/mL (≈ 290 µM)
COc1cccc(-c2nnc(-c3cn(C4CCN(C)CC4)nn3)o2)c1	–	70 µg/mL (≈ 206 µM)	50 µg/mL (≈ 147 µM)	60 µg/mL (≈ 176 µM)	65 µg/mL (≈ 191 µM)	–	–	80 µg/mL (≈ 235 µM)
CCN1CCC(n2cc(-c3nnc(-c4ccccc4)o3)nn2)CC1	–	80 µg/mL (≈ 247 µM)	60 µg/mL (≈ 185 µM)	55 µg/mL (≈ 170 µM)	50 µg/mL (≈ 154 µM)	–	–	80 µg/mL (≈ 247 µM)
CS(=O)(=O)N1CCC(n2cc(-c3nnc(-c4cccc(O)c4)o3)nn2)CC1	–	15 µg/mL (≈ 38.4 µM)	15 µg/mL (≈ 38.4 µM)	30 µg/mL (≈ 76.8 µM)	25 µg/mL (≈ 64 µM)	–	–	100 µg/mL (≈ 256 µM)
c1ccc(-c2nnc(-c3cn(C4CCNCC4)nn3)o2)cc1	–	125 µg/mL (≈ 422 µM)	90 µg/mL (≈ 304 µM)	80 µg/mL (≈ 270 µM)	85 µg/mL (≈ 287 µM)	–	–	150 µg/mL (≈ 506 µM)
CCN1CCC(n2cc(-c3nnc(-c4cccc(O)c4)o3)nn2)CC1	–	20 µg/mL (≈ 58.8 µM)	20 µg/mL (≈ 58.8 µM)	35 µg/mL (≈ 103 µM)	35 µg/mL (≈ 103 µM)	–	–	60 µg/mL (≈ 176 µM)
CS(=O)(=O)N1CCC(n2cc(-c3nnc(-c4cccc([N+](=O)[O-])c4)o3)nn2)CC1	–	70 µg/mL (≈ 167 µM)	50 µg/mL (≈ 119 µM)	40 µg/mL (≈ 95.4 µM)	55 µg/mL (≈ 131 µM)	–	–	90 µg/mL (≈ 215 µM)
CC(=O)N1CCC(n2cc(-c3nnc(-c4cccc(Cl)c4)o3)nn2)CC1	inactive	25 µg/mL (≈ 67.1 µM)	20 µg/mL (≈ 53.6 µM)	35 µg/mL (≈ 93.9 µM)	30 µg/mL (≈ 80.5 µM)	–	–	–
CCN1CCC(n2cc(-c3nnc(-c4cccc(Cl)c4)o3)nn2)CC1	–	50 µg/mL (≈ 139 µM)	25 µg/mL (≈ 69.7 µM)	40 µg/mL (≈ 111 µM)	35 µg/mL (≈ 97.5 µM)	–	–	50 µg/mL (≈ 139 µM)
CS(=O)(=O)N1CCC(n2cc(-c3nnc(-c4ccccc4)o3)nn2)CC1	–	40 µg/mL (≈ 107 µM)	45 µg/mL (≈ 120 µM)	35 µg/mL (≈ 93.5 µM)	40 µg/mL (≈ 107 µM)	–	–	55 µg/mL (≈ 147 µM)
CN1CCC(n2cc(-c3nnc(-c4cccc(Cl)c4)o3)nn2)CC1	–	45 µg/mL (≈ 131 µM)	40 µg/mL (≈ 116 µM)	55 µg/mL (≈ 160 µM)	50 µg/mL (≈ 145 µM)	–	–	150 µg/mL (≈ 435 µM)
O=C(c1ccccc1)N1CCC(n2cc(-c3nnc(-c4ccccc4)o3)nn2)CC1	inactive	175 µg/mL (≈ 437 µM)	150 µg/mL (≈ 375 µM)	–	100 µg/mL (≈ 250 µM)	inactive	–	–
CCN1CCC(n2cc(-c3nnc(-c4cccc(OC)c4)o3)nn2)CC1	–	75 µg/mL (≈ 212 µM)	50 µg/mL (≈ 141 µM)	50 µg/mL (≈ 141 µM)	60 µg/mL (≈ 169 µM)	–	–	100 µg/mL (≈ 282 µM)
CC(C)(C)OC(=O)N1CCC(n2cc(-c3nnc(-c4ccccc4)o3)nn2)CC1	inactive	150 µg/mL (≈ 378 µM)	100 µg/mL (≈ 252 µM)	100 µg/mL (≈ 252 µM)	125 µg/mL (≈ 315 µM)	–	–	–
CS(=O)(=O)N1CCC(n2cc(-c3nnc(-c4cccc(Cl)c4)o3)nn2)CC1	–	20 µg/mL (≈ 48.9 µM)	15 µg/mL (≈ 36.7 µM)	25 µg/mL (≈ 61.1 µM)	25 µg/mL (≈ 61.1 µM)	–	–	50 µg/mL (≈ 122 µM)
CN1CCC(n2cc(-c3nnc(-c4cccc(O)c4)o3)nn2)CC1	inactive	35 µg/mL (≈ 107 µM)	25 µg/mL (≈ 76.6 µM)	40 µg/mL (≈ 123 µM)	35 µg/mL (≈ 107 µM)	–	–	–
OC(Cn1cncn1)(Cn1cncn1)c1ccc(F)cc1F [FLUCONAZOLE]	–	10 µg/mL (≈ 32.7 µM)	5 µg/mL (≈ 16.3 µM)	5 µg/mL (≈ 16.3 µM)	5 µg/mL (≈ 16.3 µM)	–	–	5 µg/mL (≈ 16.3 µM)
Clc1ccc(COC(Cn2ccnc2)c2ccc(Cl)cc2Cl)c(Cl)c1 (stereo not given) [MICONAZOLE]	–	12.5 µg/mL (≈ 30 µM)	12.5 µg/mL (≈ 30 µM)	25 µg/mL (≈ 60.1 µM)	25 µg/mL (≈ 60.1 µM)	–	–	25 µg/mL (≈ 60.1 µM)
